In ChEMBL document CHEMBL1149538, “A high-throughput assay for O-GlcNAc transferase detects primary sequence preferences in peptide substrates” (Bioorg Med Chem Lett, 2007):
Where a SMILES comes first, the peptide text is derived from it.

T1: UDP-N-acetylglucosamine--peptide N-acetylglucosaminyltransferase 110 kDa subunit (Homo sapiens) (UniProt O15294)
T1 sequence (whole entry): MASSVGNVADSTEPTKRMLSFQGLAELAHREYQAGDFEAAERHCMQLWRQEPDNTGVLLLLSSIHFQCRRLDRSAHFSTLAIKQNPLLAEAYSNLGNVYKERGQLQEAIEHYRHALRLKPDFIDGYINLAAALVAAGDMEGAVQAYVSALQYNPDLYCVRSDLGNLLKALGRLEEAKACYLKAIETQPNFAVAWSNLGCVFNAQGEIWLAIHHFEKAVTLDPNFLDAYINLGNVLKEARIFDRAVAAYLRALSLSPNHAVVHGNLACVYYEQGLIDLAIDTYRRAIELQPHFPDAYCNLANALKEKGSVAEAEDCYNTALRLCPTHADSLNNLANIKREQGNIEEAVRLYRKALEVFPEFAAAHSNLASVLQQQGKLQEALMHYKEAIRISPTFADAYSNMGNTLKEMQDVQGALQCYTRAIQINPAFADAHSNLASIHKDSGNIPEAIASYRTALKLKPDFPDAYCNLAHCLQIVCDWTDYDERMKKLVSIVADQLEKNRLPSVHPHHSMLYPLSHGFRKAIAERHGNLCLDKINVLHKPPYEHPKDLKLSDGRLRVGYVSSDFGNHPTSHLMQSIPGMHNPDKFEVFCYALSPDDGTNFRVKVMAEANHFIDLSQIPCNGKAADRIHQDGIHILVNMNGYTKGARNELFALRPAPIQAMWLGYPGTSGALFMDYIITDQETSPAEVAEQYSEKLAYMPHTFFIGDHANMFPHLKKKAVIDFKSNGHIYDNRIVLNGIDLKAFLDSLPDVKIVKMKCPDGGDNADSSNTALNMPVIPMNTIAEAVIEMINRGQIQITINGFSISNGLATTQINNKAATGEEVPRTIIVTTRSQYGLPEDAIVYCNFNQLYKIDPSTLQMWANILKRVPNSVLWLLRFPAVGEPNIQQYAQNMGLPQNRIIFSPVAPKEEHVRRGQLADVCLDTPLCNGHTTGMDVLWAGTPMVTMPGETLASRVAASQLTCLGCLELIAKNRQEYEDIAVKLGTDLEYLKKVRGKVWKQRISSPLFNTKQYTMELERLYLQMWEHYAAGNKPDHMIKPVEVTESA


Assays:
Conditions in all cases: BL21-DE3
[1] = molecular target: T1, UDP-N-acetylglucosamine--peptide N-acetylglucosaminyltransferase 110 kDa subunit (Homo sapiens); experiment: Binding affinity to human OGT expressed in Escherichia coli […] cells assessed as alpha-FLAG-HRP activity relative to alpha-A-crystallin peptide by azido-ELISA
Procedure, shortened: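 Biotinylated peptides are reacted at saturating levels with Ni-column-purified human OGT from E. coli BL21(DE3), plus UDP-GlcNAz 62.5 μM, MgCl2 12.5 μM and β-mercaptoethanol 1 mM, for 4 h at 37 °C. Reactions are stopped with pH 4.5 sodium acetate and captured on NeutrAvidin. Product is tagged with phosphine-FLAG, detected by anti-FLAG-HRP/TMB at A450, normalized to the parent peptide after Ala-peptide background subtraction. Data are from 3 experiments, each in triplicate.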

[2] = substrate: CC[C@H](C)[C@H](NC(=O)[C@H](C)N)C(=O)N1CCC[C@H]1C(=O)N[C@H](C(=O)N[C@@H](CO)C(=O)N[C@@H](CCCNC(=N)N)C(=O)N1CCC[C@H]1C(=O)N[C@@H](CCC(=O)O)C(=O)N[C@@H](CCCCN)C(=O)O)C(C)C; experiment: (§1) Binding affinity to human OGT expressed in Escherichia coli BL1 (DE3) cells by azido-ELISA
Procedure, shortened: (§2)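 Km is derived from the azido-ELISA using Ni-purified human OGT expressed in E. coli BL21(DE3), with UDP-GlcNAz as donor, MgCl2 and β-mercaptoethanol, incubated at 37 °C. Biotinylated peptide product is captured on NeutrAvidin, Staudinger-tagged with phosphine-FLAG (0.2 mM, 2 h, 37 °C), and quantified by anti-FLAG-HRP with TMB at 450 nm.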

[3] = substrate: CC[C@H](C)[C@H](NC(=O)[C@H](C)N)C(=O)N1CCC[C@H]1C(=O)N[C@H](C(=O)N[C@@H](CO)C(=O)N[C@@H](CCCNC(=N)N)C(=O)N[C@@H](CCC(=O)O)C(=O)N[C@@H](CCC(=O)O)C(=O)N[C@@H](CCCCN)C(=O)O)C(C)C; experiment: as §1; procedure, shortened: as §2
[4] = substrate: CC[C@H](C)[C@H](NC(=O)[C@H](C)N)C(=O)N1CCC[C@H]1C(=O)N[C@H](C(=O)N[C@@H](CO)C(=O)N[C@@H](CCCNC(=N)N)C(=O)N[C@@H](C)C(=O)N[C@@H](CCC(=O)O)C(=O)N[C@@H](CCCCN)C(=O)O)C(C)C; experiment: as §1; procedure, shortened: as §2

Activity [1] | Molecule | Km [2] | Km [3] | Km [4]
1.8 | CC[C@H](C)[C@H](NC(=O)[C@@H]1CCCN1)C(=O)N1CCC[C@H]1C(=O)N[C@H](C(=O)N[C@@H](CO)C(=O)N[C@@H](CCCNC(=N)N)C(=O)N[C@@H](CCC(=O)O)C(=O)N[C@@H](CCC(=O)O)C(=O)N[C@@H](CCCCN)C(=O)O)C(C)C (H-PIPVSREEK-OH) | – | – | –
2 | CC[C@H](C)[C@H](NC(=O)[C@@H](N)CCCNC(=N)N)C(=O)N1CCC[C@H]1C(=O)N[C@H](C(=O)N[C@@H](CO)C(=O)N[C@@H](CCCNC(=N)N)C(=O)N[C@@H](CCC(=O)O)C(=O)N[C@@H](CCC(=O)O)C(=O)N[C@@H](CCCCN)C(=O)O)C(C)C (H-RIPVSREEK-OH) | – | – | –
– | UDP-N-acetylglucosamine--peptide N-acetylglucosaminyltransferase 110 kDa subunit (Homo sapiens), O15294 (protein) MASSVGNVADSTEPTKRMLSFQGLAELAHREYQAGDFEAAERHCMQLWRQEPDNTGVLLLLSSIHFQCRRLDRSAHFSTLAIKQNPLLAEAYSNLGNVYKERGQLQEAIEHYRHALRLKPDFIDGYINLAAALVAAGDMEGAVQAYVSALQYNPDLYCVRSDLGNLLKALGRLEEAKACYLKAIETQPNFAVAWSNLGCVFNAQGEIWLAIHHFEKAVTLDPNFLDAYINLGNVLKEARIFDRAVAAYLRALSLSPNHAVVHGNLACVYYEQGLIDLAIDTYRRAIELQPHFPDAYCNLANALKEKGSVAEAEDCYNTALRLCPTHADSLNNLANIKREQGNIEEAVRLYRKALEVFPEFAAAHSNLASVLQQQGKLQEALMHYKEAIRISPTFADAYSNMGNTLKEMQDVQGALQCYTRAIQINPAFADAHSNLASIHKDSGNIPEAIASYRTALKLKPDFPDAYCNLAHCLQIVCDWTDYDERMKKLVSIVADQLEKNRLPSVHPHHSMLYPLSHGFRKAIAERHGNLCLDKINVLHKPPYEHPKDLKLSDGRLRVGYVSSDFGNHPTSHLMQSIPGMHNPDKFEVFCYALSPDDGTNFRVKVMAEANHFIDLSQIPCNGKAADRIHQDGIHILVNMNGYTKGARNELFALRPAPIQAMWLGYPGTSGALFMDYIITDQETSPAEVAEQYSEKLAYMPHTFFIGDHANMFPHLKKKAVIDFKSNGHIYDNRIVLNGIDLKAFLDSLPDVKIVKMKCPDGGDNADSSNTALNMPVIPMNTIAEAVIEMINRGQIQITINGFSISNGLATTQINNKAATGEEVPRTIIVTTRSQYGLPEDAIVYCNFNQLYKIDPSTLQMWANILKRVPNSVLWLLRFPAVGEPNIQQYAQNMGLPQNRIIFSPVAPKEEHVRRGQLADVCLDTPLCNGHTTGMDVLWAGTPMVTMPGETLASRVAASQLTCLGCLELIAKNRQEYEDIAVKLGTDLEYLKKVRGKVWKQRISSPLFNTKQYTMELERLYLQMWEHYAAGNKPDHMIKPVEVTESA | 0.8 µM | 8.7 µM | 0.5 µM
